# Experimental data as given in ChEMBL document CHEMBL1133181, “A novel approach for the virtual screening and rational design of anticancer compounds” (J Med Chem, 2000).
# Columns and labels:
# [1] = Concentration required to reduce proliferation of human T-lymphocyte CEM/0 cells by 50%; assay type: functional, cell-based
# How it was run: (§1)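 CEM or Molt4/C8 cells were seeded into 96-well wells with test compound and grown for 72 h at 37 °C in a humidified, CO2-controlled atmosphere. Cells were then counted with a Coulter counter. IC50 is the compound concentration that reduced the number of living cells by 50%.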
# [2] = Concentration required to reduce proliferation of human T-lymphocyte Molt4/C8 cells by 50%; assay type: functional, cell-based; conditions: molt-4; how it was run: as §1
# [3] = tested on: L1210; experiment: Concentration required to reduce proliferation of murine leukemia L1210/0 cells by 50%; assay type: functional, cell-based, Mus musculus
# How it was run: (§2)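 L1210 murine leukemia cells were incubated in 96-well microtiter wells with test compound for 48 h at 37 °C under humidified, CO2-controlled conditions. Cell numbers were then counted with a Coulter counter. IC50 was taken as the concentration giving a 50% reduction in living cell count.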
# [4] = Antitumor activity to reduce proliferation of human T-lymphocyte CEM/0 cells by 50%; assay type: functional, cell-based; how it was run: as §1
# [5] = Antitumor activity to reduce proliferation of human T-lymphocyte Molt4/C8 cells by 50%; assay type: functional, cell-based; conditions: molt-4; how it was run: as §1
# [6] = tested on: L1210; experiment: Antitumor activity to reduce proliferation of murine leukemia L1210/0 cells by 50%; assay type: functional, cell-based, Mus musculus; how it was run: as §2
Structure (SMILES),IC50 [1] [mg/L],IC50 [2] [mg/L],IC50 [3] [mg/L],IC50 [4] [mg/L],IC50 [5] [mg/L],IC50 [6] [mg/L]
OCC1CCCC1Cn1cnc2c(O)ncnc21 (cis isomer),> 200,> 200,> 200,–,–,–
OCC1CCCC1Cn1cnc2c(Cl)ncnc21 (trans isomer),–,–,–,15,22.3,48.7
O=c1[nH]c(=O)n(CC2CCCC2CO)cc1I (cis isomer),–,–,–,117,108,71.1
Nc1ncnc2c1ncn2C1CCCC1CO (cis isomer),–,–,–,> 200,–,> 200
Nc1ncnc2c1ncn2C1CCCC1CO (trans isomer),–,–,–,180,> 200,179
OCC1CCCC1n1cnc2c(O)ncnc21 (trans isomer),> 200,> 200,> 200,–,–,–
O=c1[nH]c(=O)n(C2CCCC2CO)cc1I (trans isomer),–,–,–,> 200,> 200,> 200
Nc1ncnc2c1ncn2CC1CCCC1CO (stereo in doubt; 7c),–,–,–,108,100,102
Nc1ncnc2c1ncn2CC1CCCC1CO (trans isomer),–,–,–,> 200,> 200,> 200
OCC1CCCC1n1cnc2c(Cl)ncnc21 (trans isomer),–,–,–,19,39.2,56.1
O=c1[nH]c(=O)n(C2CCCC2CO)cc1I (stereo in doubt; 4a),–,–,–,57.4,77.4,52.3
OCC1CCCC1Cn1cnc2c(Cl)ncnc21 (cis isomer),–,–,–,16,6.54,14
O=c1[nH]c(=O)n(CC2CCCC2CO)cc1I (trans isomer),–,–,–,131,158,65.8
O=c1ccn(CC2CCCC2CO)c(=O)[nH]1 (configuration not stated),–,–,–,> 200,> 200,> 200
OCC1CCCC1n1cnc2c(Cl)ncnc21 (cis isomer),–,–,–,61,49.9,62.8
O=c1ccn(C2CCCC2CO)c(=O)[nH]1 (trans isomer),–,–,–,> 200,> 200,> 200
